Values after ≈ are worked out from the molar mass of the structure shown. Active and inactive are the calls of the source. No cut-off for these calls is given here.
Assays:
Mus musculus [1] = species: Mus musculus; test: MIC at the Maximal testable level in mice was evaluated; assay type: functional; conditions: read-out: MIC
[2] = In vitro antiviral activity against mice infected intracerebrally with Poliovirus type-2; assay type: functional
Enterovirus = test: In vitro antiviral activity against Rhinovirus type-2; assay type: functional
Mus musculus [3] = test: In vitro antiviral activity against mice infected intracerebrally with Poliovirus type-2; IA=Inactive; assay type: functional, organism-based
Mus musculus [4] = test: Prevention of Echo-9-Induced Paralysis in Suckling mice by intraperitoneal administration at dose 1 mg/kg; expressed as no. nonparalyzed/total 2/30; assay type: functional
Outline: (§1)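 Suckling mice infected subcutaneously with a lethal dose of ECHO-9 virus. Intraperitoneal dosing at 1.0, 3.3, 10 or 33 mg/kg, or placebo, began 1 h before infection and continued once daily for 8 days. Groups of 30 animals were scored for paralysis, and the test ended 14 days post-infection. Results are given as % nonparalyzed (± spread) and as the nonparalyzed/total count.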

Mus musculus [5] = test: Prevention of Echo-9-Induced Paralysis in Suckling mice by intraperitoneal administration at dose 10 mg/kg; Expressed as % nonparalyzed; assay type: functional; outline: as §1
Mus musculus [6] = test: Prevention of Echo-9-Induced Paralysis in Suckling mice by intraperitoneal administration at dose 10 mg/kg; expressed as no. nonparalyzed/total 19/30; assay type: functional; outline: as §1
Mus musculus [7] = test: Prevention of Echo-9-Induced Paralysis in Suckling mice by intraperitoneal administration at dose 3.3 mg/kg; Expressed as % nonparalyzed; assay type: functional; outline: as §1
Mus musculus [8] = test: Prevention of Echo-9-Induced Paralysis in Suckling mice by intraperitoneal administration at dose 3.3 mg/kg; expressed as no. nonparalyzed/total 6/30; assay type: functional; outline: as §1
Mus musculus [9] = test: Prevention of Echo-9-Induced Paralysis in Suckling mice by intraperitoneal administration at dose 33 mg/kg; Expressed as % nonparalyzed; assay type: functional; outline: as §1
Mus musculus [10] = test: Prevention of Echo-9-Induced Paralysis in Suckling mice by intraperitoneal administration at dose 33 mg/kg; expressed as no. nonparalyzed/total 29/30; assay type: functional; outline: as §1
Mus musculus [11] = species: Mus musculus; test: Prevention of Echo-9-Induced Paralysis in Suckling mice with Placebo; Expressed as % nonparalyzed; assay type: functional; outline: as §1
Mus musculus [12] = species: Mus musculus; test: Prevention of Echo-9-Induced Paralysis in Suckling mice with Placebo; expressed as no. nonparalyzed/total 0/30; assay type: functional; outline: as §1
Mus musculus [13] = test: Prevention of Echo-9-Induced Paralysis in Suckling mice by intraperitoneal administration at dose 1 mg/kg; Expressed as % nonparalyzed; assay type: functional; outline: as §1
Mus musculus [14] = test: In vivo antiviral activity at 16 mg/kg oral dose in mice infected with Poliovirus;13/20; assay type: functional
Outline: (§2)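 Mice given oral drug or placebo starting 1 h before intracerebral infection with poliovirus type 2. Doses were 4, 8, 16 or 32 mg/kg, with 20 mice per group. Survival was scored as % survivors and number surviving out of total, with the test ending 20 days post-infection.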

Mus musculus [15] = test: In vivo antiviral activity at 32 mg/kg oral dose in mice infected with Poliovirus; 15/20; assay type: functional; outline: as §2
Mus musculus [16] = test: In vivo antiviral activity at 4 mg/kg oral dose in mice infected with Poliovirus; 8/20; assay type: functional; outline: as §2
Mus musculus [17] = test: In vivo antiviral activity at 8 mg/kg oral dose in mice infected with Poliovirus; 9/20; assay type: functional; outline: as §2
Mus musculus [18] = test: In vivo antiviral activity of the compound in Placebo treated mice infected with Poliovirus; 4/20; assay type: functional; outline: as §2
Mus musculus [19] = test: In vivo antiviral activity at 16 mg/kg oral dose in mice infected with Poliovirus; assay type: functional; outline: as §2
Mus musculus [20] = test: In vivo antiviral activity at 32 mg/kg oral dose in mice infected with Poliovirus; assay type: functional; outline: as §2
Mus musculus [21] = test: In vivo antiviral activity at 4 mg/kg oral dose in mice infected with Poliovirus; assay type: functional; outline: as §2
Mus musculus [22] = test: In vivo antiviral activity at 8 mg/kg oral dose in mice infected with Poliovirus; assay type: functional; outline: as §2
Mus musculus [23] = test: In vivo antiviral activity of the compound in Placebo treated mice infected with Poliovirus; assay type: functional; outline: as §2

| SMILES | maximal testable concentration (Mus musculus [1]) | MIC [2] | MIC (Enterovirus) | also measured |
| --- | --- | --- | --- | --- |
| Cc1cc(CCCCCCCCOc2ccc(C3=NCCO3)cc2)on1 | 8 µg/mL | 0.01 mg/L (≈ 0.0281 µM) | 0.16 mg/L (≈ 0.449 µM) | – |
| COCC1CN=C(c2ccc(OCCCCCCCc3cc(C)no3)cc2)O1 (stereo not given) | 3.1 µg/mL | – | 0.2 mg/L (≈ 0.517 µM) | MIC (Mus musculus [3]): inactive |
| Cc1cc(CCCCCCCOc2ccc(C3=N[C@H](C)CO3)cc2)on1 | 3.1 µg/mL | 0.16 mg/L (≈ 0.449 µM) | 0.02 mg/L (≈ 0.0561 µM) | – |
| Cc1cc(CCCCCCOc2ccc(C3=NCCO3)cc2)on1 | 3.1 µg/mL | 0.008 mg/L (≈ 0.0244 µM) | 0.12 mg/L (≈ 0.365 µM) | – |
| Cc1cc(CCCCCCCOc2ccc(C3=NC(CO)CO3)cc2)on1 (stereo not given) | 3.1 µg/mL | – | 0.9 mg/L (≈ 2.42 µM) | MIC (Mus musculus [3]): inactive |
| Cc1cc(CCCCCCCOc2ccc(C3=NCC(C)O3)cc2)on1 (stereo not given) | 6.2 µg/mL | 0.49 mg/L (≈ 1.37 µM) | 0.06 mg/L (≈ 0.168 µM) | – |
| Cc1cc(CCCCCCCOc2ccc(C3=NC(C)(C)CO3)cc2)on1 | 3.1 µg/mL | 1.1 mg/L (≈ 2.97 µM) | 0.06 mg/L (≈ 0.162 µM) | – |
| CCOC(=O)c1ccc(OCCCCCCCc2cc(C)no2)cc1 | – | > 0.8 mg/L | 0.025 mg/L (≈ 0.0724 µM) | – |
| COc1ccc(OCCCCCCCc2cc(C)no2)c(Cl)c1 | – | 0.05 mg/L (≈ 0.148 µM) | 0.04 mg/L (≈ 0.118 µM) | – |
| Cc1cc(CCCCCOc2ccc(C3=NCCO3)cc2)on1 | 3.1 µg/mL | 0.003 mg/L (≈ 0.00954 µM) | 0.1 mg/L (≈ 0.318 µM) | – |
| Cc1cc(CCCCCCCOc2ccc(C3=NCCO3)cc2)on1 [DISOXARIL] | 6.2 µg/mL | 0.004 mg/L (≈ 0.0117 µM) | 0.1 mg/L (≈ 0.292 µM) | Activity (Mus musculus [4]): 2; Activity (Mus musculus [5]): 63.7%; Activity (Mus musculus [6]): 19; Activity (Mus musculus [7]): 20%; Activity (Mus musculus [8]): 6; Activity (Mus musculus [9]): 96.7%; Activity (Mus musculus [10]): 29; Activity (Mus musculus [11]): 0%; Activity (Mus musculus [12]): 0; Activity (Mus musculus [13]): 6.7%; No. of survivors/total (Mus musculus [14]): 13; No. of survivors/total (Mus musculus [15]): 15; No. of survivors/total (Mus musculus [16]): 8; No. of survivors/total (Mus musculus [17]): 9; No. of survivors/total (Mus musculus [18]): 4; Survivors (Mus musculus [19]): 65%; Survivors (Mus musculus [20]): 71%; Survivors (Mus musculus [21]): 40%; Survivors (Mus musculus [22]): 45%; Survivors (Mus musculus [23]): 20% |
| Cc1cc(CCCCOc2ccc(C3=NCCO3)cc2)on1 | 6.2 µg/mL | 0.49 mg/L (≈ 1.63 µM) | 0.53 mg/L (≈ 1.76 µM) | – |
| Cc1cc(CCCCCCCOc2ccc(C3=NCC(CO)O3)cc2)on1 (stereo not given) | 3.1 µg/mL | 2.6 mg/L (≈ 6.98 µM) | 1.6 mg/L (≈ 4.3 µM) | – |
| Cc1cc(CCCCCCCOc2ccc(C3=NC(C)CO3)cc2)on1 (stereo not given) | 3.1 µg/mL | 0.12 mg/L (≈ 0.337 µM) | 0.04 mg/L (≈ 0.112 µM) | – |

— ChEMBL document CHEMBL1123069, “[[(4,5-Dihydro-2-oxazolyl)phenoxy]alkyl]isoxazoles. Inhibitors of picornavirus uncoating” (1985)
